According to ChEMBL document CHEMBL1165869, “Synthesis, characterization and antihypertensive activity of pyridazinone derivatives” (2010):

tested on: Rattus norvegicus; experiment: Antihypertensive activity against methyl prednisolone acetate-indcuced hypertension in normotensive albino rat assessed as reduction in mean arterial pressure at 20 mg/kg, ip after 1 hr; assay type: functional, Artery; design: scale not given: the % may be the effect or the level left; conditions: route intraperitoneal
Summary of the method: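 Albino rats (200–250 g), conditioned in restrainer 10 min daily for one week; hypertension induced by s.c. methyl prednisolone acetate 20 mg/kg/wk for 2 weeks. Compound suspended in 1% CMC, given i.p.; mean arterial pressure read 1 h later in conscious rats by non-invasive tail-cuff. Groups of 5; mean ± SEM; one-way ANOVA with Dunnett test versus hypertensive control.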

Compound	Activity [%]
Cc1ccc(C2=NN(CN3CCCCC3)C(=O)CC2)cc1	35.56
Cc1ccc(C2=NN(CN3CCNCC3)C(=O)CC2)cc1	40.98
COc1ccc(C2=NN(CN3CCNCC3)C(=O)CC2)cc1	35.44
O=C1CCC(c2ccc(Cl)cc2)=NN1CN1CCNCC1	28.78
O=C1CCC(c2ccc(Cl)cc2)=NN1Cn1cncn1	29.77
CC(C)Cc1ccc(C2=NN(CN3CCNCC3)C(=O)CC2)cc1	32.48
CC(C)Cc1ccc(C2=NN(CN3CCCCC3)C(=O)CC2)cc1	16.09
O=C1CCC(c2ccc(-c3ccccc3)cc2)=NN1CN1CCOCC1	29.52
O=C1CCC(c2ccc(-c3ccccc3)cc2)=NN1CN1CCCCC1	29.52
CN1CCN(CN2N=C(c3ccc(-c4ccccc4)cc3)CCC2=O)CC1	25.58
O=C1CCC(c2ccccc2)=NN1CN1CCOCC1	31.21
O=C1CCC(c2ccccc2)=NN1CN1CCCC1	19.11
Cc1ccc(C2=NN(CN3CCN(C)CC3)C(=O)CC2)cc1	39.13
Cc1ccc(C2=NN(CN3c4ccccc4Sc4ccccc43)C(=O)CC2)cc1	34.94
Cc1ccc(C2=NN(CN3CCCC3)C(=O)CC2)cc1	31.74
COc1ccc(C2=NN(CN3CCN(C)CC3)C(=O)CC2)cc1	36.05
COc1ccc(C2=NN(CN3c4ccccc4Sc4ccccc43)C(=O)CC2)cc1	33.83
O=C1CCC(c2ccccc2)=NN1CN1CCNCC1	41.99
CCc1ccc(C2=NN(CN3CCN(C)CC3)C(=O)CC2)cc1	47.14

Compound	Activity [%]
O=C1CCC(c2ccc(Cl)cc2)=NN1CN1CCCCC1	24.84
CN1CCN(CN2N=C(c3ccc(Cl)cc3)CCC2=O)CC1	39.5
O=C1CCC(c2ccc(Cl)cc2)=NN1CN1c2ccccc2Sc2ccccc21	38.88
O=C1CCC(c2ccc(-c3ccccc3)cc2)=NN1CN1CCCC1	30.14
O=C1CCC(c2ccc(-c3ccccc3)cc2)=NN1Cn1cncn1	39.5
O=C1CCC(c2ccccc2)=NN1CN1c2ccccc2Sc2ccccc21	42.4
O=C1CCC(c2ccccc2)=NN1Cn1ccc2ccccc21	15.81
O=C1CCC(c2ccccc2)=NN1Cn1cncn1	38.7
O=C1CCC(c2ccc(Cl)cc2)=NN1CN1CCCC1	30.01
CC(C)Cc1ccc(C2=NN(CN3CCN(C)CC3)C(=O)CC2)cc1	28.29
CCc1ccc(C2=NN(Cn3ccc4ccccc43)C(=O)CC2)cc1	32.97
CC(C)Cc1ccc(C2=NN(CN3CCOCC3)C(=O)CC2)cc1	24.22
COc1ccc(C2=NN(Cn3ccc4ccccc43)C(=O)CC2)cc1	32.72
COc1ccc(C2=NN(CN3CCCC3)C(=O)CC2)cc1	31.62
CC(C)Cc1ccc(C2=NN(Cn3cncn3)C(=O)CC2)cc1	34.94
CCc1ccc(C2=NN(CN3CCOCC3)C(=O)CC2)cc1	47.31
CC(C)Cc1ccc(C2=NN(CN3c4ccccc4Sc4ccccc43)C(=O)CC2)cc1	25.58
CC(C)Cc1ccc(C2=NN(CN3CCCC3)C(=O)CC2)cc1	32.97
COc1ccc(C2=NN(Cn3cncn3)C(=O)CC2)cc1	29.27

Compound	Activity [%]
CCc1ccc(C2=NN(CN3CCNCC3)C(=O)CC2)cc1	36.05
CN1CCN(CN2N=C(c3ccccc3)CCC2=O)CC1	39.93
O=C1CCC(c2ccc(-c3ccccc3)cc2)=NN1CN1c2ccccc2Sc2ccccc21	25.91
O=C1CCC(c2ccc(-c3ccccc3)cc2)=NN1Cn1ccc2ccccc21	33.46
Cc1ccc(C2=NN(Cn3cncn3)C(=O)CC2)cc1	41.16
COc1ccc(C2=NN(CN3CCOCC3)C(=O)CC2)cc1	29.77
COc1ccc(C2=NN(CN3CCCCC3)C(=O)CC2)cc1	27.16
CCc1ccc(C2=NN(CN3CCCC3)C(=O)CC2)cc1	44.31
O=C1CCC(c2ccccc2)=NN1CN1CCCCC1	33.46
O=C1CCC(c2ccc(-c3ccccc3)cc2)=NN1CN1CCNCC1	30.14
Cc1ccc(C2=NN(Cn3ccc4ccccc43)C(=O)CC2)cc1	23.85
Cc1ccc(C2=NN(CN3CCOCC3)C(=O)CC2)cc1	14.12
O=C1CCC(c2ccc(Cl)cc2)=NN1CN1CCOCC1	25.83
CCc1ccc(C2=NN(CN3CCCCC3)C(=O)CC2)cc1	30.51
CCc1ccc(C2=NN(CN3c4ccccc4Sc4ccccc43)C(=O)CC2)cc1	36.17
O=C1CCC(c2ccc(Cl)cc2)=NN1Cn1ccc2ccccc21	36.3
CCc1ccc(C2=NN(Cn3cncn3)C(=O)CC2)cc1	29.52
CC(C)Cc1ccc(C2=NN(Cn3ccc4ccccc43)C(=O)CC2)cc1	28.91
NNc1nncc2ccccc12 [HYDRALAZINE]	40.76
